According to ChEMBL document CHEMBL3779860, “A Designed Tryptophan- and Lysine/Arginine-Rich Antimicrobial Peptide with Therapeutic Potential for Clinical Antibiotic-Resistant Candida albicans Vaginitis” (J Med Chem, 2016):
≈ marks a conversion by molar mass, not a printed value. Calls of active or inactive are those of the source. No cut-off for these calls is given here.

Columns and labels:
Escherichia coli = test: Antimicrobial activity against Escherichia coli ATCC 25922 assessed as inhibition of […] growth after 16 hrs by broth dilution method; format: functional; conditions: ATCC 25922, 16 h
In short: (§1)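 Broth dilution in LB broth; 100 µL of 2 × 10^5 CFU/mL bacterial suspension plus 10 µL sample (stock series in 0.9% NaCl) in 90 µL broth, 37°C for 16 h. Growth read as A600; MIC is the lowest concentration completely inhibiting growth. Mean of three independent experiments run in duplicate.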

Bacillus subtilis = test: Antimicrobial activity against Bacillus subtilis assessed as inhibition of […] growth after 16 hrs by broth dilution method; format: functional; in short: as §1
Staphylococcus aureus = test: Antimicrobial activity against Staphylococcus aureus ATCC 2592 assessed as inhibition of […] growth after 16 hrs by broth dilution method; format: functional; conditions: ATCC 2592, 16 h; in short: as §1
Mus musculus [1] = test: Antiinflammatory activity in antibiotic resistant Candida albicans clinical isolate 08030809 induced mouse vaginitis model assessed as microabscess number in vaginal tissue at 200 ug administered as intravaginal instillation measured after 16 days by hematoxylin-eosin staining based microscopic method (reference value: 61); format: functional, Vagina
In short: (§2)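 Mice given weekly subcutaneous estradiol valerate (0.5 mg in 0.1 mL vegetable oil) 72 h before infection. Infected intravaginally with 20 µL of 10^7 CFU/mL C. albicans 08030809. Intravaginal instillation of 20 µL daily for 16 days. Vaginal canals excised after lavage, formalin-fixed, paraffin-embedded, HE-stained. Microabscesses counted per high-power field over 6 fields per section, three independent experiments.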

Candida albicans [2] = test: Antimicrobial activity against antibiotic resistant Candida albicans clinical isolate 08030809 assessed as clone count at 10 mg/ml after 30 mins by colony counting assay (reference value: 156 +/- 16 CFU); format: functional
Candida albicans [3] = test: Antimicrobial activity against antibiotic resistant Candida albicans clinical isolate 08030809 assessed as clone count at 10 mg/ml after 24 hrs by colony counting assay (Rvb > 10^5 CFU); format: functional
Candida albicans [4] = test: Antimicrobial activity against antibiotic resistant Candida albicans clinical isolate 08030809 assessed as clone count at 10 mg/ml after 12 hrs by colony counting assay (reference value: 54153 +/- 8769 CFU); format: functional
Mus musculus [5] = test: Antiinflammatory activity in antibiotic resistant Candida albicans clinical isolate 08030809 induced mouse vaginitis model assessed as reduction in IL-1beta secretion in vaginal tissue at 10 mg/ml administered as intravaginal instillation measured on day 10 by ELISA; format: functional, organism-based; conditions: Vagina
In short: (§3)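 Same estradiol-primed mouse model, infected intravaginally with C. albicans 08030809 and treated by intravaginal instillation (20 µL/mouse). Vaginal canals excised on day 10 of treatment and homogenised in 0.9% NaCl. Supernatant taken after 2,000 g for 15 min. TNF-α, IL-6, IL-1β and IL-10 measured by ELISA. Mean ± SE of three independent experiments; unpaired t-test versus vehicle.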

Mus musculus [6] = test: Antiinflammatory activity in antibiotic resistant Candida albicans clinical isolate 08030809 induced mouse vaginitis model assessed as reduction in IL-6 secretion in vaginal tissue at 10 mg/ml administered as intravaginal instillation measured on day 10 by ELISA; format: functional, organism-based; conditions: Vagina; in short: as §3
Candida albicans [7] = test: Antimicrobial activity against antibiotic resistant Candida albicans clinical isolate 08030809 in mouse vaginitis model assessed as decrease in colony count in lavage liquid of vagina at 10 mg/ml administered as intravaginal instillation measured on day 16; format: functional; conditions: isolate 08030809, Vagina, topical, 384 h
Mus musculus [8] = test: Antiinflammatory activity in antibiotic resistant Candida albicans clinical isolate 08030809 induced mouse vaginitis model assessed as reduction in TNF-alpha secretion in vaginal tissue at 10 mg/ml administered as intravaginal instillation measured on day 10 by ELISA; format: functional, organism-based; conditions: Vagina; in short: as §3
Candida albicans [9] = test: Antimicrobial activity against antibiotic resistant Candida albicans clinical isolate 08030809 assessed as clone count at 10 mg/ml after 1 hr by colony counting assay (reference value: 228 +/- 23 CFU); format: functional
Mus musculus [10] = test: Antiinflammatory activity in antibiotic resistant Candida albicans clinical isolate 08030809 induced mouse vaginitis model assessed as microabscess number in vaginal tissue at 200 ug administered as intravaginal instillation measured on day 6 by hematoxylin-eosin staining based microscopic method (reference value: 61); format: functional, Vagina; in short: as §2
Candida albicans [11] = test: Antimicrobial activity against antibiotic resistant Candida albicans clinical isolate 08030809 assessed as clone count at 10 mg/ml after 6 hrs by colony counting assay (reference value: 14536 +/- 2467 CFU); format: functional
Candida albicans [12] = test: Antimicrobial activity against antibiotic resistant Candida albicans clinical isolate 08030809 in mouse vaginitis model assessed as colony count in lavage liquid of vagina at 10 mg/ml administered as intravaginal instillation measured on day 16; format: functional
Candida albicans [13] = test: Antimicrobial activity against antibiotic resistant Candida albicans clinical isolate 08030809 assessed as clone count at 10 mg/ml after 10 mins by colony counting assay (reference value: 102 +/- 11 CFU); format: functional
Mus musculus [14] = test: Antiinflammatory activity in antibiotic resistant Candida albicans clinical isolate 08030809 induced mouse vaginitis model assessed as reduction in IL-10 secretion in vaginal tissue at 10 mg/ml administered as intravaginal instillation measured on day 10 by ELISA; format: functional, organism-based; conditions: Vagina; in short: as §3
Candida albicans [15] = test: Antimicrobial activity against antibiotic resistant Candida albicans clinical isolate 08030809 assessed as clone count at 10 mg/ml after 1 min by colony counting assay (reference value: 62 +/- 7 CFU); format: functional
Candida albicans [16] = test: Effect on cell membrane integrity in antibiotic resistant Candida albicans clinical isolate 08030809 at 20 ug/ml measured every 2 mins upto 20 mins by SYTOX green nucleic acid staining-based fluorescence assay; format: functional, organism-based
In short: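 Exponential-phase C. albicans 08030809 was washed and resuspended at 10^6 CFU/mL in 10 mM PBS pH 7.4. Cells were loaded with 0.1 µM (final) SYTOX Green for 15 min at 37°C with shaking, then test samples were added. Fluorescence (ex 488/em 530 nm) was recorded every 2 min as RFU. Mean ± SE of five independent experiments.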

Candida albicans [17] = test: Antimicrobial activity against antibiotic resistant Candida albicans clinical isolate 08030809 assessed as clone count at 10 mg/ml after 3 hrs by colony counting assay (reference value: 3687 +/- 543 CFU); format: functional
Candida albicans [18] = test: Antimicrobial activity against Candida albicans ATCC 2002 assessed as inhibition of yeast growth after 16 hrs by broth dilution method; format: functional; conditions: ATCC 2002, 16 h
In short: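 Broth microdilution in Sabouraud liquid medium. Samples are stocks in 0.9% NaCl, 10 µL added to 90 µL broth plus 100 µL of 2 × 10^5 CFU/mL yeast suspension. Incubated 16 h at 28°C, growth read by A600. MIC is the lowest concentration completely inhibiting growth; mean of three independent experiments.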

[19] = Induction of hemolysis in human RBC at 320 ug/mL after 30 mins; format: cell-based, Erythrocyte; conditions: red blood cells, read-out: Activity
In short: (§4)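 Serial dilutions were incubated with human erythrocytes for 30 min at 37°C. Supernatant absorbance was read at 540 nm after centrifugation. Hemolysis is expressed as % of the 1% Triton X-100 lysis value, pooled from three independent experiments. The highest concentration tested was 320 µg/mL.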

[20] = Hemolytic activity in human RBC after 30 mins; format: ADME, cell-based, Erythrocyte; conditions: for HC10: erythrocyte, 0.5 h; for HC50 at 0.5 h: red blood cells; in short: as §4

Row | Compound | MIC (Escherichia coli) [µg/mL] | MIC (Bacillus subtilis) [µg/mL] | MIC (Staphylococcus aureus) [µg/mL] | MIC (Candida albicans [18]) [µg/mL] | hemolysis at 0.5 h, 320 ug/mL [19] [%] | HC10 [20] [µg/mL] | HC50 at 0.5 h [20] [µg/mL] | other results
1 | CC1(C)S[C@@H]2[C@H](NC(=O)[C@H](N)c3ccccc3)C(=O)N2[C@H]1C(=O)O [AMPICILLIN] | 18.7 (≈ 53.5 µM) | 0.02 (≈ 0.0572 µM) | 0.15 (≈ 0.429 µM) |  |  |  |  | 
2 | Clc1ccccc1C(c1ccccc1)(c1ccccc1)n1ccnc1 [CLOTRIMAZOLE] |  |  |  |  |  |  |  | Activity (Mus musculus [1]): 10; Activity (Candida albicans [2]): 106 CFU; Activity (Candida albicans [3]): 57425 CFU; Activity (Candida albicans [4]): 15789 CFU; Activity (Mus musculus [5]): inactive; Activity (Mus musculus [6]): inactive; inhibition in vivo at 10000 µg/mL (Candida albicans [7]): 38%; Activity (Mus musculus [8]): inactive; Activity (Candida albicans [9]): 178 CFU; Activity (Mus musculus [10]): 18; Activity (Candida albicans [11]): 2674 CFU; Activity (Candida albicans [12]): 1.2 ×10⁴ CFU/ml; Activity (Candida albicans [13]): 64 CFU; Activity (Mus musculus [14]): inactive; Activity (Candida albicans [15]): 42 CFU; Activity (Candida albicans [16]): inactive; Activity (Candida albicans [17]): 533 CFU
3 | OC(Cn1cncn1)(Cn1cncn1)c1ccc(F)cc1F [FLUCONAZOLE] |  |  |  | 18.7 (≈ 61.1 µM) |  |  |  | 
4 | H-KFFRKLKKSVKKRAKEFFKKPRVIGVSIPF-OH | 2.34 | 9.38 | > 100 | 4.7 | 7.4 | > 320 | > 320 | 
5 | H-VKRFKKFFRKFKKSV-NH2 [listing 1 of 2 here] |  |  |  |  | 7.5 | > 320 | > 320 | 
6 | H-VKRFKKFFRKFKKSV-NH2 [listing 2 of 2 here] | 37.5 | > 100 | > 100 | 9.38 |  |  |  | 
7 | H-VKRFKKFFRKLKKSV-NH2 | 18.8 | 75 | > 100 | 18.8 | 9.7 | > 320 | > 320 | 
8 | H-VKRWKKFWRKWKKWW-NH2 [listing 1 of 2 here] |  |  |  |  | 27.6 | 51.7 | > 320 | 
9 | H-VKRWKKFWRKWKKWW-NH2 [listing 2 of 2 here] | 18.8 | 4.69 | 4.69 | 2.34 |  |  |  | 
10 | H-VKRWKKWWRKLKKSV-NH2 | 18.8 | > 100 | > 100 | 9.38 | 8.7 | > 320 | > 320 | 
11 | H-VKWRWKKWRWKWKWKV-NH2 [listing 1 of 2 here] |  |  |  |  | 17.6 | 178.3 | > 320 | 
12 | H-VKWRWKKWRWKWKWKV-NH2 [listing 2 of 2 here] | > 100 | > 100 | > 100 | > 100 |  |  |  | 
13 | H-VKWRWKWKWRWKWKWKV-NH2 | > 100 | > 100 | > 100 | > 100 | 30.8 | 62.8 | > 320 | 
